Data taken from ChEMBL document CHEMBL1165920, “Structural determinants for the inhibitory ligands of orotidine-5'-monophosphate decarboxylase” (Bioorg Med Chem, 2010).
The source made the active and inactive calls. No cut-off for these calls is given here.

Experiments:
[1] = target: T1, Orotidine 5'-phosphate decarboxylase (Saccharomyces cerevisiae S288c, UniProt P03962); assay: Inhibition of Saccharomyces cerevisiae uridine 5'-monophosphate synthase after overnight incubation at room temperature by VP-ITC microcalorimetry
T1 sequence (P03962 whole entry): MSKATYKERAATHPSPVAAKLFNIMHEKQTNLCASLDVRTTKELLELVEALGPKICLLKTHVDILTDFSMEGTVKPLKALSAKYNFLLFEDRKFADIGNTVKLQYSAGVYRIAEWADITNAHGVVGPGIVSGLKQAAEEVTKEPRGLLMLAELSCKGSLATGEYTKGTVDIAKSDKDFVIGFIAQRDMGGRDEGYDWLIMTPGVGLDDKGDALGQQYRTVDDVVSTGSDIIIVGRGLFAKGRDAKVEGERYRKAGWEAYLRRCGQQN

[2] = target: Orotidine 5'-phosphate decarboxylase (Methanobacterium thermoautotrophicum, UniProt O26232); assay: Inhibition of Methanothermobacter thermautotrophicus uridine 5'-monophosphate synthase after overnight incubation at room temperature by VP-ITC microcalorimetry
Outline: (§1)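 Isothermal titration calorimetry with Mt ODCase (final 20 nM). Enzyme stock was kept in 50 mM Tris pH 7.5, 20 mM DTT, 40 mM NaCl overnight at rt. Assay buffer was degassed 50 mM Tris pH 7.5 with 1 mM DTT. Run at 55 °C, started by injecting 5 mM OMP in 50 mM Tris. Inhibitor series spanned 5–40 µM or 0.5–5 mM. Competitive Ki was derived from Ki(app) = Ki(1+[S]/KM).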

[3] = target: Orotidine 5'-phosphate decarboxylase (Methanobacterium thermoautotrophicum) (UniProt O26232); assay: Competitive inhibition of Methanothermobacter thermautotrophicus uridine 5'-monophosphate synthase after overnight incubation at room temperature by Lineweaver-Burke plot analysis; outline: as §1
[4] = Inhibition of Helicobacter pylori uridine 5'-monophosphate synthase after overnight incubation at room temperature by VP-ITC microcalorimetry
Outline: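 Reversible inhibition measured by ITC with Hp ODCase (final 60 nM) and 20 µM OMP substrate. Assay buffer was degassed 50 mM Tris pH 7.5 with 1 mM DTT. Inhibitor series were 0.25–1.5 µM or 0.25–2.5 mM. Ki was fitted as competitive from Ki(app) = Ki(1+[S]/KM).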

[5] = target: T1, Orotidine 5'-phosphate decarboxylase; assay: Inhibition of Saccharomyces cerevisiae uridine 5'-monophosphate synthase
[6] = target: T2, Orotidine phosphate decarboxylase (Plasmodium falciparum) (UniProt Q8T6J6); conditions: 0.5 to 5 mM
T2 sequence (whole entry): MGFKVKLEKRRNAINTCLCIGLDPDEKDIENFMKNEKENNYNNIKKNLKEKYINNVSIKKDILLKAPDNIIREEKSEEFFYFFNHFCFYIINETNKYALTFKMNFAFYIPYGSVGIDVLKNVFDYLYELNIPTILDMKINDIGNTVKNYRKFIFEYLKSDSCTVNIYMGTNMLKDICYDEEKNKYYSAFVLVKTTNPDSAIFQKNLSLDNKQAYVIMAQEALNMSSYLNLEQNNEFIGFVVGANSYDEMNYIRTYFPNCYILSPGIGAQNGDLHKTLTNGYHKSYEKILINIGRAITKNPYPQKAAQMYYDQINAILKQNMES

Sequence of Orotidine 5'-phosphate decarboxylase (Methanobacterium thermoautotrophicum, UniProt O26232) (O26232 whole entry): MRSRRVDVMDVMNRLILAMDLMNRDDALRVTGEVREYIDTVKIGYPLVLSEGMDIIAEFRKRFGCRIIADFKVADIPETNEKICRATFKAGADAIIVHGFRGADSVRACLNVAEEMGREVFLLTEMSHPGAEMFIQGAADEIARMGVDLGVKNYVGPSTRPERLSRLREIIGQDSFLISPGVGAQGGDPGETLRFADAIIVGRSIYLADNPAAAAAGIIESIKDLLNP
Sequence of Orotidine 5'-phosphate decarboxylase (Methanobacterium thermoautotrophicum) (O26232 whole entry, looked up): as the sequence (O26232 whole entry) above

Ki [5] [nM] | Structure (SMILES) | Ki [1] [nM] | Ki [2] [nM] | inhibition [3] | Ki [4] [nM] | inhibition [6]
– | NC(=O)c1[nH]nc([C@@H]2O[C@H](COP(=O)(O)O)[C@@H](O)[C@H]2O)c1O | 5 | 6200 | Active | 130 | –
0.0088 | O=c1cc(O)n([C@@H]2O[C@H](COP(=O)(O)O)[C@@H](O)[C@H]2O)c(=O)[nH]1 | 0.009 | – | – | – | –
– | N#Cc1cc(=O)[nH]c(=O)n1[C@@H]1O[C@H](COP(=O)(O)O)[C@@H](O)[C@H]1O | – | – | – | – | Active
